We go through 55 compounds from ChEMBL document CHEMBL1152292, “Biarylpyrazolyl oxadiazole as potent, selective, orally bioavailable cannabinoid-1 receptor antagonists for the treatment of obesity” (J Med Chem, 2008).

As usually defined, the IC50 is the concentration at which inhibition is half-maximal. A lower IC50 goes with greater potency in that assay.

One test has as its target Cannabinoid receptor 1 (Rattus norvegicus, UniProt P20272). Description: Displacement of [3H]CP-55940 from CB1 receptor in Sprague-Dawley rat cerebellum by liquid scintillation spectrometry. The procedure, abridged: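 Cerebella from male rats (200-300 g) homogenized in TME buffer (50 mM Tris-HCl, 1 mM EDTA, 3 mM MgCl2, pH 7.4), centrifuged 48000g 30 min at 4 °C. About 10 µg membrane incubated with radioligand and varied test concentrations in TME plus 0.5% fatty-acid-free BSA, 1 h at 30 °C. Filtered through PEI-soaked GF/B filters. […] IC50 by nonlinear regression, triplicates, three independent experiments.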
Background: Displacement assays read how much labelled ligand stays bound in the presence of the test substance.

The nature of test [1]: Selectivity ratio of IC50 for human CB2 receptor to IC50 for Sprague-Dawley rat CB1 receptor. In outline:
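Ratio of CB2 IC50 to CB1 IC50. Both come from radioligand competition on membranes incubated 1 h at 30 °C in TME/0.5% BSA: rat cerebellar membranes for CB1, human CB2-transfected CHO K-1 membranes for CB2. IC50 by nonlinear regression from three independent triplicate experiments.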

The next test addresses Cannabinoid receptor 2 (Homo sapiens, UniProt P34972). Description: Displacement of [3H]WIN-55212-2 from human CB2 receptor expressed in CHOK1 cells by liquid scintillation spectrometry. It is filed as cell-based, CHO-K1. In outline: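 Membranes from CHO K-1 cells transfected with human CB2, prepared as for cerebellum. About 10 µg membrane incubated with radioligand and varied test concentrations in TME buffer plus 0.5% fatty-acid-free BSA, 1 h at 30 °C. Filtered through PEI-soaked GF/B filters. Nonspecific binding defined with 1 µM WIN55,212-2. IC50 by nonlinear regression, triplicates, three independent experiments.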

Chain of Cannabinoid receptor 2 (P34972 whole entry): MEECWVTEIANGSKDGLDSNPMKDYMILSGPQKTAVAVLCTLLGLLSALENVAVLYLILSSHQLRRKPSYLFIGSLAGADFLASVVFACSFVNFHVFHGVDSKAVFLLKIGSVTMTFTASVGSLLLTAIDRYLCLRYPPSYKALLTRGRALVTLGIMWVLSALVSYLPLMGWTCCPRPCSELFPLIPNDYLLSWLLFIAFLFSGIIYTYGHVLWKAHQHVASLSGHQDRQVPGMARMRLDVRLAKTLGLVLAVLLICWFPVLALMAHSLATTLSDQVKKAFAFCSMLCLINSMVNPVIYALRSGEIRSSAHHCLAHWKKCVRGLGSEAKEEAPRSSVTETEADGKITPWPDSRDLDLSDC
Chain of Cannabinoid receptor 1 (P20272 whole entry): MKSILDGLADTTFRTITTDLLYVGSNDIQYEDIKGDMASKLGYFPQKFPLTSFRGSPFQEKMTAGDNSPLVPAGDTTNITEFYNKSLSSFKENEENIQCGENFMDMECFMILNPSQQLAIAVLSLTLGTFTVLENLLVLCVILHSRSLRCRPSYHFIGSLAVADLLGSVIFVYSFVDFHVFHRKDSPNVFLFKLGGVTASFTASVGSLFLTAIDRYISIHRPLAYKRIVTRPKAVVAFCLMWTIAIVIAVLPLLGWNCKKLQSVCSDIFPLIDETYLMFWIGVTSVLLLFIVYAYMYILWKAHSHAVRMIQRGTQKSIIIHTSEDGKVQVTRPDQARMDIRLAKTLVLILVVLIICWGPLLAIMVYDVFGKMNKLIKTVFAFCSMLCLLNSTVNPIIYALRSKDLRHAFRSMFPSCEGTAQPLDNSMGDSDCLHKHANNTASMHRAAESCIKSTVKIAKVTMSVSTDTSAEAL

On Cannabinoid receptor 1, `Cc1c(-c2nnc(C3CCC3)o2)nn(-c2ccc(Cl)cc2Cl)c1-c1ccc(Cl)cc1` displayed an IC50 of 13.1 nM. In the case of `CCC(C)(C)c1nnc(-c2nn(-c3ccc(Cl)cc3Cl)c(-c3ccc(Cl)cc3)c2C)o1`, the IC50 on Cannabinoid receptor 1 was found to be 10.4 nM. This IC50 and that of the compound before are within 1.5-fold of each other. On the same count and under the same terms, the result for `Cc1c(-c2nnc(-c3ccccc3)o2)nn(-c2ccc(Cl)cc2Cl)c1-c1ccc(Cl)cc1` reads 281 nM.

As to `CC1(c2nnc(-c3nn(-c4ccc(Cl)cc4Cl)c(-c4ccc(Br)cc4)c3Cn3cncn3)o2)CC1`, the Ratio IC50 in test [1] stood at 145. Also, the results for the IC50 at Cannabinoid receptor 1 and at Cannabinoid receptor 2 were 2.81 nM and 407 nM, respectively. As to `CC(O)c1c(-c2nnc(C(C)(C)C)o2)nn(-c2ccc(Cl)cc2Cl)c1-c1ccc(Cl)cc1` (stereo not drawn), the Ratio IC50 in test [1] amounted to 187. The compound further displayed an IC50 on Cannabinoid receptor 2 of 1890 nM.

For `CC(=O)OCc1c(-c2nnc(C(C)(C)C)o2)nn(-c2ccc(Cl)cc2Cl)c1-c1ccc(Cl)cc1`, in test [1], the Ratio IC50 is 58. At Cannabinoid receptor 2, the IC50 was found to be 1300 nM.

`COC(=O)NC(C)c1c(-c2nnc(C(C)(C)C)o2)nn(-c2ccc(Cl)cc2Cl)c1-c1ccc(Cl)cc1` (stereo not drawn): the Ratio IC50 in test [1] is over 1110. The IC50 was 9 nM on Cannabinoid receptor 1 and over 10000 nM on Cannabinoid receptor 2. For the compound `COC(=O)NCc1c(-c2nnc(C(C)(C)C)o2)nn(-c2ccc(Cl)cc2Cl)c1-c1ccc(Cl)cc1`, the Ratio IC50 in test [1] is 107. The IC50 at Cannabinoid receptor 2 is 1670 nM. The like results for `CC(F)c1c(-c2nnc(C(C)(C)C)o2)nn(-c2ccc(Cl)cc2Cl)c1-c1ccc(Cl)cc1` (stereo not drawn) were, in that order, 66 and 924 nM. The like results for `COCc1c(-c2nnc(C(C)(C)C)o2)nn(-c2ccc(Cl)cc2Cl)c1-c1ccc(Cl)cc1` were, in that order, 24 and 375 nM. Regarding `CC(C)(C)c1nnc(-c2nn(-c3ccc(Cl)cc3Cl)c(-c3ccc(Cl)cc3)c2COc2ccccn2)o1`, the Ratio IC50 in test [1] turned out to be 84. Further, the IC50 on Cannabinoid receptor 2 stood at 2040 nM. On to `CCC(CC)c1nnc(-c2nn(-c3ccc(Cl)cc3Cl)c(-c3ccc(Cl)cc3)c2C)o1`, for which the IC50 on Cannabinoid receptor 1 amounted to 31.7 nM. This counts as double-digit nanomolar. Consider `CC(=O)SCc1c(-c2nnc(C(C)(C)C)o2)nn(-c2ccc(Cl)cc2Cl)c1-c1ccc(Cl)cc1`, for which the Ratio IC50 in test [1] stood at 71. At Cannabinoid receptor 2, the IC50 stood at 1480 nM. The like results for `Clc1ccc(-c2c(Cn3cncn3)c(-c3nnc(C4(c5ccc(Cl)cc5)CC4)o3)nn2-c2ccc(Cl)cc2Cl)cc1` were, in that order, 670 and 1480 nM. The like results for `CC(C)(C)c1nnc(-c2nn(-c3ccc(Cl)cc3Cl)c(-c3ccc(Cl)cc3)c2Cn2cccn2)o1` were, in that order, 48 and 979 nM.

With `Cc1ccc(C2(c3nnc(-c4nn(-c5ccc(Cl)cc5Cl)c(-c5ccc(Cl)cc5)c4Cn4cncn4)o3)CC2)cc1`, the Ratio IC50 in test [1] was determined as 1140. The IC50 worked out at 1.09 nM on Cannabinoid receptor 1 and 1240 nM at Cannabinoid receptor 2.

For the compound `CC(C)(C)c1nnc(-c2nn(-c3ccc(Cl)cc3Cl)c(-c3ccc(Cl)cc3)c2CC#N)o1`, in test [1], the Ratio IC50 came out at 88. In addition, the half-maximal inhibitory concentration (IC50) on Cannabinoid receptor 2 turned out to be 539 nM. The like results for `CC(C)(C)c1nnc(-c2nn(-c3ccc(Cl)cc3Cl)c(-c3ccc(Cl)cc3)c2Cn2cncn2)o1` were, in that order, 341 and 804 nM.

At Cannabinoid receptor 1, `CCCCC(C)c1nnc(-c2nn(-c3ccc(Cl)cc3Cl)c(-c3ccc(Cl)cc3)c2C)o1` (stereo not drawn) showed an IC50 of 15.1 nM. The same measure, in the same setting: the result for `CCCCc1nnc(-c2nn(-c3ccc(Cl)cc3Cl)c(-c3ccc(Cl)cc3)c2C)o1` reads 35 nM. On the same count and under the same terms, then `Cc1c(-c2nnc(C3CCCCC3)o2)nn(-c2ccc(Cl)cc2Cl)c1-c1ccc(Cl)cc1`, with 12 nM. `Clc1ccc(C2(c3nnc(-c4nn(-c5ccc(Cl)cc5Cl)c(-c5ccc(Br)cc5)c4Cn4cncn4)o3)CC2)cc1`: in test [1], the Ratio IC50 was 1840. Further, the IC50 on Cannabinoid receptor 1 is 0.57 nM; at Cannabinoid receptor 2, 1050 nM. The like results for `Clc1ccc(-n2nc(-c3nnc(C4(c5ccccc5)CC4)o3)c(Cn3cncn3)c2-c2ccc(Br)cc2)c(Cl)c1` were, in that order, 252, 0.96 nM and 242 nM. As to `C=C(C)c1c(-c2nnc(C(C)(C)C)o2)nn(-c2ccc(Cl)cc2Cl)c1-c1ccc(Cl)cc1`, the Ratio IC50 in test [1] is 358. At Cannabinoid receptor 2, this compound came in with an IC50 of 1730 nM.

`CCCc1nnc(-c2nn(-c3ccc(Cl)cc3Cl)c(-c3ccc(Cl)cc3)c2C)o1` registered an IC50 at Cannabinoid receptor 1 of 160 nM. The same measure, in the same setting: then `Cc1c(-c2nnc(C(C)C)o2)nn(-c2ccc(Cl)cc2Cl)c1-c1ccc(Cl)cc1`, with 25 nM; and `Cc1c(-c2nnc(C(C)c3ccccc3)o2)nn(-c2ccc(Cl)cc2Cl)c1-c1ccc(Cl)cc1` (stereo not drawn), with 10.9 nM. As for `CC1(c2nnc(-c3nn(-c4ccc(Cl)cc4Cl)c(-c4ccc(Cl)cc4)c3Cn3cncn3)o2)CC1`, the Ratio IC50 in test [1] came out at 482. For the same compound, the figures for the IC50 on Cannabinoid receptor 1 and on Cannabinoid receptor 2 were 1.98 nM and 954 nM, respectively. Regarding `CC(C)(C)c1nnc(-c2nn(-c3ccc(Cl)cc3Cl)c(-c3ccc(Cl)cc3)c2C(C)(C)O)o1`, in test [1], the Ratio IC50 was determined as 74. For the same compound, the IC50 at Cannabinoid receptor 2 stood at 1670 nM.

For the compound `CC(C)(C)c1nnc(-c2nn(-c3ccc(Cl)cc3Cl)c(-c3ccc(Cl)cc3)c2CO)o1`, the Ratio IC50 in test [1] was found to be 124. Besides, the IC50 at Cannabinoid receptor 1 is 14.6 nM; at Cannabinoid receptor 2, 1810 nM. Consider `CC(C)(C)c1nnc(-c2nn(-c3ccc(Cl)cc3Cl)c(-c3ccc(Cl)cc3)c2Cn2ccnn2)o1`, for which the Ratio IC50 in test [1] worked out at 88. Also, on Cannabinoid receptor 2, the IC50 is 1120 nM.

`Cc1c(-c2nnc(C(C)(C)c3ccc(Cl)cc3)o2)nn(-c2ccc(Cl)cc2Cl)c1-c1ccc(Cl)cc1` yielded an IC50 on Cannabinoid receptor 1 of 4.78 nM. Still for that read-out and setting: the result for `CCCCCc1nnc(-c2nn(-c3ccc(Cl)cc3Cl)c(-c3ccc(Cl)cc3)c2C)o1` reads 71.8 nM; that for `Cc1c(-c2nnc(C3CCCCCC3)o2)nn(-c2ccc(Cl)cc2Cl)c1-c1ccc(Cl)cc1`, 26.5 nM. Regarding `Cc1ccc(C2(c3nnc(-c4nn(-c5ccc(Cl)cc5Cl)c(-c5ccc(Br)cc5)c4Cn4cncn4)o3)CC2)cc1`, in test [1], the Ratio IC50 stood at 432. The IC50 on Cannabinoid receptor 1 is 1.34 nM; at Cannabinoid receptor 2 it was 579 nM.

`Cc1c(-c2nnc(C(C)(C)C)o2)nn(-c2ccc(Cl)cc2Cl)c1-c1ccc(Cl)cc1`: the Ratio IC50 in test [1] is 186. Besides, the IC50 amounted to 7.59 nM at Cannabinoid receptor 1 and 1410 nM on Cannabinoid receptor 2. As to `CC(C)(C)c1nnc(-c2nn(-c3ccc(Cl)cc3Cl)c(-c3ccc(Cl)cc3)c2COc2ccccc2)o1`, in test [1], the Ratio IC50 stood at 204. Besides, the IC50 on Cannabinoid receptor 2 was 5910 nM. In turn, `Clc1ccc(-c2c(Cn3cncn3)c(-c3nnc(C4(c5ccccc5)CC4)o3)nn2-c2ccc(Cl)cc2Cl)cc1` showed an IC50 at Cannabinoid receptor 2 of 1130 nM. For `CC(C)(C)c1nnc(-c2nn(-c3ccc(Cl)cc3Cl)c(-c3ccc(Cl)cc3)c2Cn2ccnc2)o1`, the Ratio IC50 in test [1] came out at 20. On Cannabinoid receptor 2, the IC50 turned out to be 376 nM. Consider `CCCCC(C)(C)c1nnc(-c2nn(-c3ccc(Cl)cc3Cl)c(-c3ccc(Cl)cc3)c2C)o1`, for which, at Cannabinoid receptor 1, the IC50 is 14.7 nM. Same read-out and setting: the result for `Cc1c(-c2nnc(Cc3ccccc3)o2)nn(-c2ccc(Cl)cc2Cl)c1-c1ccc(Cl)cc1` reads 19.2 nM. For `C=Cc1c(-c2nnc(C(C)(C)C)o2)nn(-c2ccc(Cl)cc2Cl)c1-c1ccc(Cl)cc1`, in test [1], the Ratio IC50 was found to be 62. At Cannabinoid receptor 2, this compound yielded an IC50 of 1050 nM. The compound `C[C@H](NC(=O)C(C)(C)Oc1ccc(C(F)(F)F)cn1)[C@@H](Cc1ccc(Cl)cc1)c1cccc(C#N)c1` [TARANABANT] registered an IC50 at Cannabinoid receptor 1 of 0.86 nM. This lies in the sub-nanomolar range. As to `CCc1c(-c2nnc(C(C)(C)C)o2)nn(-c2ccc(Cl)cc2Cl)c1-c1ccc(Cl)cc1`, the Ratio IC50 in test [1] was found to be 355. Moreover, the IC50 on Cannabinoid receptor 1 worked out at 6.57 nM; at Cannabinoid receptor 2, 2330 nM. `CC(C)(C)c1nnc(-c2nn(-c3ccc(Cl)cc3Cl)c(-c3ccc(Cl)cc3)c2C(=O)O)o1` returned an IC50 at Cannabinoid receptor 1 of over 10000 nM.

Take `CCCc1c(-c2nnc(C(C)(C)C)o2)nn(-c2ccc(Cl)cc2Cl)c1-c1ccc(Cl)cc1`: the Ratio IC50 in test [1] was over 299. For the same compound, the IC50 on Cannabinoid receptor 1 was 33.5 nM; at Cannabinoid receptor 2, over 10000 nM. The like results for `CC(C)(C)c1nnc(-c2nn(-c3ccc(Cl)cc3Cl)c(-c3ccc(Cl)cc3)c2Cn2ncnn2)o1` were, in that order, 202, 3.37 nM and 680 nM. Turning to `CCC(C)c1nnc(-c2nn(-c3ccc(Cl)cc3Cl)c(-c3ccc(Cl)cc3)c2C)o1` (stereo not drawn), the IC50 on Cannabinoid receptor 1 was determined as 10.4 nM. The same measure, in the same setting: then `Cc1c(-c2nnc(Cc3ccccn3)o2)nn(-c2ccc(Cl)cc2Cl)c1-c1ccc(Cl)cc1`, with 51.9 nM. For `CC(C)(C)c1nnc(-c2nn(-c3ccc(Cl)cc3Cl)c(-c3ccc(Cl)cc3)c2C2CC2)o1`, the Ratio IC50 in test [1] was determined as 110. For the same compound, the IC50 was found to be 30.3 nM at Cannabinoid receptor 1 and 3320 nM on Cannabinoid receptor 2. As for `CC(C)(C)c1nnc(-c2nn(-c3ccc(Cl)cc3Cl)c(-c3ccc(Br)cc3)c2Cn2cncn2)o1`, the Ratio IC50 in test [1] turned out to be 187. The compound also yielded an IC50 on Cannabinoid receptor 2 of 513 nM. For the compound `Cc1c(-c2nnc(C(C)(C)c3ccccc3)o2)nn(-c2ccc(Cl)cc2Cl)c1-c1ccc(Cl)cc1`, the IC50 at Cannabinoid receptor 1 amounted to 8.42 nM. That is a single-digit nanomolar value. As to `CC(C)(C)c1nnc(-c2nn(-c3ccc(Cl)cc3Cl)c(-c3ccc(Cl)cc3)c2Cn2cnnn2)o1`, the Ratio IC50 in test [1] was 96. On Cannabinoid receptor 2, this compound returned an IC50 of 736 nM. With `CC(C)c1c(-c2nnc(C(C)(C)C)o2)nn(-c2ccc(Cl)cc2Cl)c1-c1ccc(Cl)cc1`, in test [1], the Ratio IC50 worked out at 157. In addition, the IC50 on Cannabinoid receptor 1 stood at 18 nM; on Cannabinoid receptor 2 it was 2820 nM. For `CC(C)(C)c1nnc(-c2nn(-c3ccc(Cl)cc3Cl)c(-c3ccc(Cl)cc3)c2CF)o1`, the Ratio IC50 in test [1] came out at 76. On Cannabinoid receptor 2, this compound displayed an IC50 of 1120 nM.
